Results published in ChEMBL document CHEMBL2401724, “Synthesis and structure--activity relationships of N²-alkylated quaternary β-carbolines as novel antitumor agents” (Eur J Med Chem, 2013).

Key:
[1] = system: BGC-823; assay: Cytotoxicity against human BGC823 cells by MTT assay; assay type: functional, cell-based
Method in brief: (§1)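 Cell lines were cultured in 96-well microtitre plates at 37 °C in humidified 5% CO₂. Compounds were dissolved in DMSO, at ≤2% (v/v) final in the growth medium. Viability was read by MTT staining, expressed relative to untreated cells.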

[2] = system: MCF7; assay: Cytotoxicity against human MCF7 cells by MTT assay; assay type: functional, cell-based; method in brief: as §1
[3] = system: 769-P; assay: Cytotoxicity against human 769-P cells by MTT assay; assay type: functional, cell-based; method in brief: as §1
[4] = system: HepG2; assay: Cytotoxicity against human HepG2 cells by MTT assay; assay type: functional, cell-based; method in brief: as §1
[5] = system: CWR22R; assay: Cytotoxicity against human 22Rv1 cells by MTT assay; assay type: functional, cell-based; method in brief: as §1
[6] = Antitumor activity against mouse Sarcoma 180 cells allografted in mouse assessed as tumor growth inhibition at 2.5 mg/kg, ip qd administered for 7 days measured after 21 days relative to control; assay type: functional; conditions: Sarcoma-180, ip, route intraperitoneal, read-out: TGI
Method in brief: (§2)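 Tumour cells (S180 sarcoma or Lewis lung) were first grown in mice for 7 days, then harvested. Viable cells (2 × 10⁶/mouse) were injected s.c. into the armpit. Groups of 10 female mice received the compound i.p. once daily for 7 consecutive days, starting 24 h after inoculation. Cyclophosphamide 30 mg/kg served as positive control and vehicle as negative control. Body weights were taken every 3 days. Mice were killed on day 21 post-inoculation, and tumours were excised and weighed to calculate the inhibition rate versus control.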

[7] = Cytotoxicity against mouse LLC cells by MTT assay; assay type: functional, cell-based; conditions: Lewis lung carcinoma; method in brief: as §1
[8] = system: HT-29; assay: Cytotoxicity against human HT-29 cells by MTT assay; assay type: functional, cell-based; method in brief: as §1
[9] = system: SK-OV-3; assay: Cytotoxicity against human SKOV3 cells by MTT assay; assay type: functional, cell-based; method in brief: as §1
[10] = Cytotoxicity against human ECA109 cells by MTT assay; assay type: functional, cell-based; conditions: ECa-109; method in brief: as §1
[11] = Acute toxicity in ip dosed C57BL/6 mouse after 14 days; assay type: organism-based; conditions: in vivo
Method in brief: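 C57BL/6 mice (9–12 weeks, 18–22 g), single i.p. dose; watched continuously for 2 h, intermittently over 24 h, then occasionally to day 14 for behaviour, deaths and delayed effects. Survivors killed at day 14; heart, liver, kidneys inspected macroscopically, early deaths also examined. LD50 derived graphically.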

[12] = system: A-375; assay: Cytotoxicity against human A375 cells by MTT assay; assay type: functional, cell-based; method in brief: as §1
[13] = system: Lewis lung carcinoma cell line; assay: Antitumor activity against mouse LLC cells allografted in mouse assessed as tumor growth inhibition at 4 mg/kg, ip qd administered for 7 days measured after 21 days relative to control; assay type: functional; conditions: route intraperitoneal, read-out: TGI; method in brief: as §2
[14] = Antitumor activity against mouse Sarcoma 180 cells allografted in mouse assessed as tumor growth inhibition at 4 mg/kg, ip qd administered for 7 days measured after 21 days relative to control; assay type: functional; conditions: Sarcoma-180, ip, route intraperitoneal, read-out: TGI; method in brief: as §2
[15] = system: LoVo; assay: Cytotoxicity against human LoVo cells; assay type: functional, cell-based
[16] = system: Lewis lung carcinoma cell line; assay: Antitumor activity against mouse LLC cells allografted in mouse assessed as tumor growth inhibition at 1.75 mg/kg, ip qd administered for 7 days measured after 21 days relative to control; assay type: functional; conditions: route intraperitoneal, read-out: TGI; method in brief: as §2
[17] = Antitumor activity against mouse Sarcoma 180 cells allografted in mouse assessed as tumor growth inhibition at 1.75 mg/kg, ip qd administered for 7 days measured after 21 days relative to control; assay type: functional; conditions: Sarcoma-180, ip, route intraperitoneal, read-out: TGI; method in brief: as §2

## Fc1ccc(C[n+]2ccc3c4ccccc4n(CCCc4ccccc4)c3c2)cc1.[Cl-]
[1]
  IC50: 8.1 µM
[2]
  IC50: 9.7 µM
[3]
  IC50: 14.3 µM
[4]
  IC50: 10.4 µM
[5]
  IC50: 4.3 µM
[6]
  inhibition in vivo at 2.5 mg/kg: 51.5%
[7]
  IC50: 8.1 µM
[8]
  IC50: 9.1 µM
[9]
  IC50: 12.2 µM
[10]
  IC50: 5.3 µM
[11]
  LD50 at 336 h: 12.5 mg/kg
[12]
  IC50: 10.4 µM

## c1ccc(Cn2c3ccccc3c3cc[n+](Cc4ccccc4)cc32)cc1
[13]
  inhibition in vivo at 4 mg/kg: 48.5%
[1]
  IC50: 38.7 µM
[2]
  IC50: 18.7 µM
[3]
  IC50: 8.7 µM
[14]
  inhibition in vivo at 4 mg/kg: 45.9%
[4]
  IC50: 34.6 µM
[5]
  IC50: 5.7 µM
[7]
  IC50: < 2 µM
[8]
  IC50: 42.5 µM
[9]
  IC50: 16.9 µM
[15]
  IC50: 20 µM
[10]
  IC50: 32.7 µM
[12]
  IC50: 7.8 µM

## [Br-].c1ccc(CCCn2c3ccccc3c3cc[n+](Cc4ccccc4)cc32)cc1
[1]
  IC50: 8.5 µM
[2]
  IC50: 14.4 µM
[3]
  IC50: 4.9 µM
[16]
  inhibition in vivo at 1.75 mg/kg: 59.2%
[4]
  IC50: 7.9 µM
[5]
  IC50: 3.2 µM
[7]
  IC50: 3.9 µM
[8]
  IC50: 7.6 µM
[17]
  inhibition in vivo at 1.75 mg/kg: 62.1%
[9]
  IC50: 4.4 µM
[10]
  IC50: 11.7 µM
[11]
  LD50 at 336 h: 8.9 mg/kg
[12]
  IC50: 8.7 µM
